Columns and labels:
[1] = biological target: Sphingosine 1-phosphate receptor 3 (Homo sapiens, UniProt Q99500); assay: Agonist activity at human S1P3 expressed in CHO cell membranes assessed as stimulation of [35S]-GTPgamma-S binding measured after 45 mins by liquid scintillation counting method; parameters: species or system Cell membrane
Rattus norvegicus [2] = assay: Reduction in circulating lymphocytes count in Lewis rat blood at 1 mg/kg, po measured at 24 hrs by hematology analyzer based analysis; assay type: functional; parameters: scale not given: the % may be the effect or the level left
Outline: (§1)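 Lewis rats were given an oral dose as a solution or suspension in PEG300, with controls receiving vehicle only. Blood was taken by retro-orbital bleeding under isoflurane at 4 and 24 h. Lymphocytes were counted on a hematology analyzer. Reduction is relative to the vehicle group, averaged over the animals in each group (n = 3−4).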

[3] = Selectivity index, ratio of EC50 for agonist activity at human S1P3 expressed in CHO cell membranes to EC50 for agonist activity at human S1P1 expressed in CHO cell membranes; assay type: cell-based
[4] = Plasma concentration in Lewis rat at 1 mg/kg, po measured at 4 hr; assay type: ADME, organism-based; conditions: for concentration at 4 h: Lewis, plasma
Outline: (§2)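 Lewis rats received a single oral 1.0 mg/kg dose as solution or suspension in PEG300. Blood was drawn retro-orbitally under isoflurane at 4 h and 24 h, within the blood lymphocyte reduction study. n = 3−4 per group, group mean reported.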

Rattus norvegicus [5] = assay: Reduction in circulating lymphocytes count in Lewis rat blood at 1 mg/kg, po measured at 4 hrs by hematology analyzer based analysis; assay type: functional; parameters: scale not given: the % may be the effect or the level left; outline: as §1
[6] = biological target: Sphingosine 1-phosphate receptor 1 (Homo sapiens, UniProt P21453); assay: Agonist activity at human S1P1 expressed in CHO cell membranes assessed as stimulation of [35S]-GTPgamma-S binding measured after 45 mins by liquid scintillation counting method; parameters: species or system Cell membrane
Outline: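 S1P1/CHO cell membranes at 3 μg protein/well with 3-fold compound dilutions. [35S]GTPγS 0.2 nM final, 45 min at room temperature. Filter-plate capture, water washes, scintillation counting. EC50 taken at 50% of each compound's own Ymax.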

[7] = Plasma concentration in Lewis rat at 1 mg/kg, po measured at 24 hrs; assay type: ADME, organism-based; conditions: for concentration at 24 h: Lewis, plasma; for concentration / Cp: in vivo, 1 mg/kg, 24 h; for Cp: BLD = below limit of detection; outline: as §2
[8] = Ratio of plasma concentration in Lewis rat at 1 mg/kg, po measured at 4 hrs to plasma concentration in Lewis rat at 1 mg/kg, po measured at 24 hrs; assay type: ADME, organism-based; conditions: in vivo

Sequence of Sphingosine 1-phosphate receptor 1 (P21453 whole entry): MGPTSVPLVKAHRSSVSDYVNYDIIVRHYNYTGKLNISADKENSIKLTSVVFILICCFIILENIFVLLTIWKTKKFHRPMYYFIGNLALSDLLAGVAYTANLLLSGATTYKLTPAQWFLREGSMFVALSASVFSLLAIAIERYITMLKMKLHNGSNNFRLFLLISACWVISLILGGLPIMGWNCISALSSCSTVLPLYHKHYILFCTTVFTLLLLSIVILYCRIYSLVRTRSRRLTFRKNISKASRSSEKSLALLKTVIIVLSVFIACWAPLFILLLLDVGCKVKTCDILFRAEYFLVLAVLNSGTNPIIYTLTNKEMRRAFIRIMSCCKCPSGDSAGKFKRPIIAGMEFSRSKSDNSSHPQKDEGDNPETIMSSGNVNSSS
Sequence of Sphingosine 1-phosphate receptor 3 (Q99500 whole entry): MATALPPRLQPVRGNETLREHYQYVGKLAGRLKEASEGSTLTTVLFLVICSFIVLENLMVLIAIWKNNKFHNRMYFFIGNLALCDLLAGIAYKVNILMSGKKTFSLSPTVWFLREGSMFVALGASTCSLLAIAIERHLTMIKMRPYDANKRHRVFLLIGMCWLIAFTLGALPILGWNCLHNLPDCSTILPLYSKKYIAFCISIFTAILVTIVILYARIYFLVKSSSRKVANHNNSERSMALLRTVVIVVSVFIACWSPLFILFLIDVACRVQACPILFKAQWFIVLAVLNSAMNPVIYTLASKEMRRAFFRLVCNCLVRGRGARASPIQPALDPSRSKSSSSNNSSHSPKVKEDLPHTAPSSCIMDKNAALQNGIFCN

Structure (SMILES) | EC50 [1] [nM] | Activity (Rattus norvegicus [2]) [%] | Ratio EC50 [3] | concentration at 4 h [4] [nM] | Activity (Rattus norvegicus [5]) [%] | EC50 [6] [nM] | Ratio [8] | other results
Cc1cc2c(cc1CN1CC(C(=O)O)C1)CCc1c-2noc1-c1noc(-c2ccccc2)c1C(F)(F)F | 1200 | 34 | 1400 | 190 | 85 | 0.87 | 48 | concentration at 24 h [7]: 4 nM
CS(=O)(=O)CCNC(=O)C(O)c1ccc2c(c1)CCc1c-2noc1-c1noc(-c2ccccc2)c1C(F)(F)F (stereo in doubt; 78) [listing 1 of 2 here] | 6200 | 43 |  | 190 | 50 | 1.6 |  | concentration at 24 h [7]: 26 nM
O=C(O)C1CN(Cc2ccc3c(c2)CCc2c-3noc2-c2snc(-c3ccccc3)c2C(F)(F)F)C1 | 4600 | 69 | 7900 | 190 | 74 | 0.58 | 6 | concentration at 24 h [7]: 32 nM
O=C(O)C1CN(Cc2ccc3c(n2)CCc2c(-c4noc(-c5ccccc5)c4C(F)(F)F)noc2-3)C1 | > 63000 | 32 | > 3700 | 460 | 76 | 17 | 10 | concentration at 24 h [7]: 47 nM
O=C(O)C[C@H]1CCCN(CC(O)c2ccc3c(c2)CCc2c-3noc2-c2noc(-c3ccccc3)c2C(F)(F)F)C1 (stereo in doubt; 73) [listing 1 of 2 here] |  |  | 1900 |  |  |  |  | 
O=C(O)C[C@H]1CCCN(CC(O)c2ccc3c(c2)CCc2c-3noc2-c2noc(-c3ccccc3)c2C(F)(F)F)C1 (stereo in doubt; 74) [listing 1 of 2 here] |  |  | 5200 |  |  |  |  | 
O=C(O)[C@H]1CCCN(CC(O)c2ccc3c(c2)CCc2c-3noc2-c2noc(-c3ccccc3)c2C(F)(F)F)C1 (stereo in doubt; 76) [listing 1 of 2 here] |  |  | 620 |  |  |  |  | 
O=C(O)C[C@H]1CCCN(CC(O)c2ccc3c(c2)CCc2c-3noc2-c2noc(-c3ccccc3)c2C(F)(F)F)C1 (stereo in doubt; 73) [listing 2 of 2 here] | 7400 |  |  |  | 70 | 4 | 1 | Activity (Rattus norvegicus [2]; 1 mg/kg, 24 h): 72%; concentration ([4]; in vivo, 1 mg/kg, 4 h): 190 nM; concentration [7]: 160 nM
O=C(O)C[C@H]1CCCN(CC(O)c2ccc3c(c2)CCc2c-3noc2-c2noc(-c3ccccc3)c2C(F)(F)F)C1 (stereo in doubt; 74) [listing 2 of 2 here] | 1700 |  |  |  |  | 0.33 | 4 | Activity (Rattus norvegicus [2]; 1 mg/kg, 24 h): 87%; concentration ([4]; in vivo, 1 mg/kg, 4 h): 93 nM; concentration [7]: 32 nM
O=C(O)C1CN(Cc2ccc3c(c2)CCc2nc(-c4onc(-c5ccccc5)c4C(F)(F)F)oc2-3)C1 | 920 | 2 | 170 | 110 | 62 | 5.5 | 10 | concentration at 24 h [7]: 11 nM
O=C(O)C1CN(Cc2ccc3c(c2)CCc2nc(-c4onc(-c5ccccc5)c4C(F)(F)F)sc2-3)C1 | 12000 | 85 | 5000 | 230 | 80 | 2.4 | 3 | concentration at 24 h [7]: 84 nM
O=C(O)[C@H]1CCCN(CC(O)c2ccc3c(c2)CCc2c-3noc2-c2noc(-c3ccccc3)c2C(F)(F)F)C1 (stereo in doubt; 76) [listing 2 of 2 here] | 16000 |  |  |  |  | 26 | 7 | Activity (Rattus norvegicus [2]; 1 mg/kg, 24 h): 20%; Activity (Rattus norvegicus [5]; 1 mg/kg, 4 h): 28%; concentration [7]: 21 nM
O=C(O)C1CN(Cc2ccc3c(c2)CCc2c-3noc2-c2cccc(C(F)(F)F)c2)C1 | > 63000 |  | > 200 |  |  | 310 |  | 
Cn1nc(-c2noc(-c3ccccc3)c2C(F)(F)F)c2c1-c1ccc(CN3CC(C(=O)O)C3)cc1CC2 | > 63000 |  | > 3000 |  |  | 21 |  | 
O=C(O)C1CN(Cc2ccc3c(c2)Cc2c-3noc2-c2noc(-c3ccccc3)c2C(F)(F)F)C1 | 32000 | 3 | 4700 | 21 | 14 | 6.8 |  | Cp [7]: Bld
O=C(O)C1CN(Cc2ccc3c(c2)CCc2c-3n[nH]c2-c2onc(-c3ccccc3)c2C(F)(F)F)C1 | > 63000 |  | > 330 |  |  | 190 |  | 
CS(=O)(=O)CCNC(=O)C(O)c1ccc2c(c1)CCc1c-2noc1-c1noc(-c2ccccc2)c1C(F)(F)F (stereo in doubt; 77) [listing 1 of 2 here] | 18000 |  |  |  |  | 200 |  | 
CC(C)Oc1ccc(-c2onc3c2CCc2cc(CN4CC(C(=O)O)C4)ccc2-3)c(C(F)(F)F)c1 | 11000 |  | 460 |  |  | 24 |  | 
CCOc1ccc(-c2onc3c2CCc2cc(CN4CC(C(=O)O)C4)ccc2-3)cc1OCC | 14000 |  | 8800 |  |  | 1.6 |  | 
CS(=O)(=O)CCNC(=O)C(O)c1ccc2c(c1)CCc1c-2noc1-c1noc(-c2ccccc2)c1C(F)(F)F (stereo in doubt; 77) [listing 2 of 2 here] |  |  | 90 |  |  |  |  | 
CN1Cc2c(noc2-c2onc(-c3ccccc3)c2C(F)(F)F)-c2ccc(CN3CC(C(=O)O)C3)cc21 | > 63000 |  | > 39000 |  |  | 1.6 |  | 
O=C(O)C1CN(Cc2ccc(-c3noc(-c4onc(-c5ccccc5)c4C(F)(F)F)n3)cc2)C1 |  | 91 |  | 2100 | 78 |  | 3 | concentration at 24 h [7]: 700 nM
O=C(O)[C@H]1CCCN(CC(O)c2ccc3c(c2)CCc2c-3noc2-c2noc(-c3ccccc3)c2C(F)(F)F)C1 (stereo in doubt; 75) [listing 1 of 2 here] | 13000 |  |  | 140 |  | 0.21 | 3 | Activity (Rattus norvegicus [2]; 1 mg/kg, 24 h): 76%; Activity (Rattus norvegicus [5]; 1 mg/kg, 4 h): 76%; concentration [7]: 49 nM
O=C(O)C1CN(Cc2ccc3c(c2)OCCc2c(-c4noc(-c5ccccc5)c4C(F)(F)F)noc2-3)C1 | 1600 |  | 48 |  |  | 33 |  | 
CS(=O)(=O)CCNC(=O)C(O)c1ccc2c(c1)CCc1c-2noc1-c1noc(-c2ccccc2)c1C(F)(F)F (stereo in doubt; 78) [listing 2 of 2 here] |  |  | 3900 |  |  |  |  | 
O=C(O)C1CN(Cc2ccc3c(c2)CCCc2c(-c4noc(-c5ccccc5)c4C(F)(F)F)noc2-3)C1 | 12000 |  | 390 |  |  | 31 |  | 
O=C(O)[C@H]1CCCN(CC(O)c2ccc3c(c2)CCc2c-3noc2-c2noc(-c3ccccc3)c2C(F)(F)F)C1 (stereo in doubt; 75) [listing 2 of 2 here] |  |  | 62000 |  |  |  |  | 
Cn1nc2c(c1-c1noc(-c3ccccc3)c1C(F)(F)F)CCc1cc(CN3CC(C(=O)O)C3)ccc1-2 | > 63000 |  | > 170 |  |  | 380 |  | 
CC(C)Oc1ccc(-c2onc3c2CCc2cc(CN4CC(C(=O)O)C4)ccc2-3)cc1C#N | > 63000 | 12 | > 14000 |  | -5 | 4.6 |  | Cp ([4]; in vivo, 1 mg/kg, 4 h, BLD = below limit of detection): Bld; Cp [7]: Bld
O=C1NC(=O)C2(CN(Cc3ccc4c(c3)CCc3c-4noc3-c3noc(-c4ccccc4)c3C(F)(F)F)C2)N1 | 23000 |  | 450 |  |  | 51 |  | 

Source: ChEMBL document CHEMBL4680083, “Identification of Tricyclic Agonists of Sphingosine-1-phosphate Receptor 1 (S1P) Employing Ligand-Based Drug Design” (J Med Chem, 2016)
